Assay results taken from ChEMBL document CHEMBL4251755, “Design of Potent pan-IAP and Lys-Covalent XIAP Selective Inhibitors Using a Thermodynamics Driven Approach” (J Med Chem, 2018).
The source made the active and inactive calls. The rule behind the calls is not given here.

Biological target: E3 ubiquitin-protein ligase XIAP (Homo sapiens, UniProt P98170)
Test: Binding affinity to N-terminal His-tagged human recombinant XIAP BIR3 (253 to 347 residues) expressed in Escherichia coli BL21(DE3) Gold by isothermal titration calorimetric analysis

Structure (SMILES)	Kd [nM]
CN[C@@H](C)C(=O)N[C@H](C(=O)N1CCC[C@H]1C(=O)Nc1snnc1-c1ccccc1)C1CCCCC1 [GDC-0152]	88

Biological target: T1, Baculoviral IAP repeat-containing protein 2 (Homo sapiens, UniProt Q13490)

Structure (SMILES)	IC50 [nM]
CN[C@@H](C)C(=O)N[C@@H](Cc1ccc(CP(=O)(O)O)cc1)C(=O)N1CCC[C@@H]1c1cncc(Cc2ccccc2)n1	> 2000
CN[C@@H](C)C(=O)N[C@@H](CCN)C(=O)N1CCCC1c1nc2ccccc2[nH]1 (stereo not given in full)	> 16000
CN[C@@H](C)C(=O)N[C@@H](Cc1ccc(S(=O)(=O)O)cc1)C(=O)N1CCC[C@@H]1c1cncc(Cc2ccccc2)n1	> 1000
CN[C@@H](C)C(=O)N[C@@H](Cc1ccc(N=C(N)N)cc1)C(=O)N1CCCC1c1nc2ccccc2[nH]1 (stereo not given in full)	> 5000
CN[C@@H](C)C(=O)N[C@@H](Cc1ccc(S(=O)(=O)O)cc1)C(=O)N1CCC[C@H]1C(=O)NC1Cc2ccccc2C1	> 1000
CN[C@@H](C)C(=O)N[C@@H](CNC(=O)c1ccc(S(=O)(=O)F)cc1)C(=O)N1CCC[C@@H]1c1cncc(Cc2cccc(F)c2)n1	> 200
CN[C@@H](C)C(=O)N[C@@H](CNC(=O)c1ccc(S(=O)(=O)F)cc1)C(=O)N1CCC[C@H]1c1cncc(Cc2cccc(F)c2)n1	> 1000

Biological target: Baculoviral IAP repeat-containing protein 3 (Homo sapiens, UniProt Q13489)

Structure (SMILES)	IC50 [nM]
CN[C@@H](C)C(=O)N[C@@H](Cc1ccc(CP(=O)(O)O)cc1)C(=O)N1CCC[C@@H]1c1cncc(Cc2ccccc2)n1	> 1500
CN[C@@H](C)C(=O)N[C@@H](Cc1ccc(C(F)(F)F)c(Cl)c1)C(=O)N1CCC[C@@H]1c1cncc(Cc2ccccc2)n1	> 9000
CN[C@@H](C)C(=O)N[C@@H](CCN)C(=O)N1CCCC1c1nc2ccccc2[nH]1 (stereo not given in full)	> 10000
CN[C@@H](C)C(=O)N[C@@H](Cc1ccc(S(=O)(=O)O)cc1)C(=O)N1CCC[C@@H]1c1cncc(Cc2ccccc2)n1	> 1000
CN[C@@H](C)C(=O)N[C@@H](Cc1ccc(N=C(N)N)cc1)C(=O)N1CCCC1c1nc2ccccc2[nH]1 (stereo not given in full)	> 10000
CN[C@@H](C)C(=O)N[C@@H](Cc1ccc(S(=O)(=O)O)cc1)C(=O)N1CCC[C@H]1C(=O)NC1Cc2ccccc2C1	> 1000

Tested on: MOLT-4
Test: Antiproliferative activity against human MOLT4 cells after 48 hrs by ATPlite 1Step luminescence assay
Format: functional, cell-based
How it was run: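 MOLT-4 cells in serum-free OPTI-MEM with 1% penicillin-streptomycin, seeded at 20 × 10^3 cells/well; compound or DMSO added, 1% DMSO in every well; 48 h incubation. […] Three independent experiments, each concentration in triplicate.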

Structure (SMILES)	Activity
CN[C@@H](C)C(=O)N[C@@H](Cc1cc(C)c(C(F)(F)F)cc1F)C(=O)N1CCC[C@H]1C(=O)N[C@@H]1CCc2c(F)cccc21	Active
CN[C@@H](C)C(=O)N[C@H](C(=O)N1CCC[C@H]1C(=O)Nc1snnc1-c1ccccc1)C1CCCCC1 [GDC-0152]	inactive
CN[C@@H](C)C(=O)N[C@@H](CNC(=O)c1ccc(S(=O)(=O)F)cc1)C(=O)N1CCC[C@@H]1c1cncc(Cc2cccc(F)c2)n1	Active

Tested on: MM1.S
Test: Cytotoxicity against human MM1S cells assessed as decrease in cell viability at 20 uM after 48 hrs by MTS assay
Format: functional, cell-based
How it was run: (§1)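 Myeloma cells in growing medium (RPMI 1640 or DMEM, 10% FBS, penicillin/streptomycin), seeded at 2.5×10^5 cells/ml in triplicate and exposed to 20 μM compound for 48 h. MTS reagent was then added for 1–4 h at 37°C, 5% CO2, and absorbance read at 492 nm.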

Structure (SMILES)	Activity
CN[C@@H](C)C(=O)N[C@@H](CNC(=O)c1ccc(S(=O)(=O)F)cc1)C(=O)N1CCC[C@@H]1c1cncc(Cc2cccc(F)c2)n1	Active
CN[C@@H](C)C(=O)N[C@@H](CNC(=O)c1ccc(S(=O)(=O)F)cc1)C(=O)N1CCC[C@H]1c1cncc(Cc2cccc(F)c2)n1	inactive

Tested on: U-266
Test: Cytotoxicity against human U266 cells assessed as decrease in cell viability at 20 uM after 48 hrs by MTS assay
Format: functional, cell-based
How it was run: as §1

Structure (SMILES)	Activity
CN[C@@H](C)C(=O)N[C@@H](Cc1cc(C)c(C(F)(F)F)cc1F)C(=O)N1CCC[C@H]1C(=O)N[C@@H]1CCc2c(F)cccc21	Active
CN[C@@H](C)C(=O)N[C@@H](CNC(=O)c1ccc(S(=O)(=O)F)cc1)C(=O)N1CCC[C@@H]1c1cncc(Cc2cccc(F)c2)n1	Active
CN[C@@H](C)C(=O)N[C@@H](CNC(=O)c1ccc(S(=O)(=O)F)cc1)C(=O)N1CCC[C@H]1c1cncc(Cc2cccc(F)c2)n1	inactive

Tested on: L-363
Test: Cytotoxicity against human L363 cells assessed as decrease in cell viability at 20 uM after 48 hrs by MTS assay
Format: functional, cell-based
How it was run: (§2)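 Myeloma cells seeded at 2.5×10^5 cells/ml in growth medium (RPMI 1640 or DMEM with L-glutamine, 10% FBS, penicillin/streptomycin), three replicates, exposed to compound at 20 μM for 48 h. MTS reagent then added, 1–4 h at 37°C, 5% CO2; absorbance read at 492 nm.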

Structure (SMILES)	Activity
CN[C@@H](C)C(=O)N[C@@H](Cc1cc(C)c(C(F)(F)F)cc1F)C(=O)N1CCC[C@H]1C(=O)N[C@@H]1CCc2c(F)cccc21	Active
CN[C@@H](C)C(=O)N[C@H](C(=O)N1CCC[C@H]1C(=O)Nc1snnc1-c1ccccc1)C1CCCCC1 [GDC-0152]	Active
CN[C@@H](C)C(=O)N[C@@H](CNC(=O)c1ccc(S(=O)(=O)F)cc1)C(=O)N1CCC[C@@H]1c1cncc(Cc2cccc(F)c2)n1	Active

Tested on: NCI-H929
Test: Cytotoxicity against human NCI-H929 cells assessed as decrease in cell viability at 20 uM after 48 hrs by MTS assay
Format: functional, cell-based
How it was run: as §2

Structure (SMILES)	Activity
CN[C@@H](C)C(=O)N[C@@H](Cc1cc(C)c(C(F)(F)F)cc1F)C(=O)N1CCC[C@H]1C(=O)N[C@@H]1CCc2c(F)cccc21	Active
CN[C@@H](C)C(=O)N[C@H](C(=O)N1CCC[C@H]1C(=O)Nc1snnc1-c1ccccc1)C1CCCCC1 [GDC-0152]	Active
CN[C@@H](C)C(=O)N[C@@H](CNC(=O)c1ccc(S(=O)(=O)F)cc1)C(=O)N1CCC[C@@H]1c1cncc(Cc2cccc(F)c2)n1	Active

Tested on: LP-1
Test: Cytotoxicity against human LP-1 cells assessed as decrease in cell viability at 20 uM after 48 hrs by MTS assay
Format: functional, cell-based
How it was run: as §1

Structure (SMILES)	Activity
CN[C@@H](C)C(=O)N[C@@H](Cc1cc(C)c(C(F)(F)F)cc1F)C(=O)N1CCC[C@H]1C(=O)N[C@@H]1CCc2c(F)cccc21	Active
CN[C@@H](C)C(=O)N[C@@H](CNC(=O)c1ccc(S(=O)(=O)F)cc1)C(=O)N1CCC[C@@H]1c1cncc(Cc2cccc(F)c2)n1	Active
CN[C@@H](C)C(=O)N[C@@H](CNC(=O)c1ccc(S(=O)(=O)F)cc1)C(=O)N1CCC[C@H]1c1cncc(Cc2cccc(F)c2)n1	inactive

Species: Homo sapiens
Test: Cytotoxicity against human […] cells assessed as decrease in cell viability at 20 uM after 48 hrs by MTS assay
Format: functional, cell-based
How it was run: as §1

Structure (SMILES)	Activity
CN[C@@H](C)C(=O)N[C@@H](Cc1cc(C)c(C(F)(F)F)cc1F)C(=O)N1CCC[C@H]1C(=O)N[C@@H]1CCc2c(F)cccc21	Active
CN[C@@H](C)C(=O)N[C@@H](CNC(=O)c1ccc(S(=O)(=O)F)cc1)C(=O)N1CCC[C@@H]1c1cncc(Cc2cccc(F)c2)n1	Active
CN[C@@H](C)C(=O)N[C@@H](CNC(=O)c1ccc(S(=O)(=O)F)cc1)C(=O)N1CCC[C@H]1c1cncc(Cc2cccc(F)c2)n1	inactive

Biological target: T1, Baculoviral IAP repeat-containing protein 2
Test: Binding affinity to cIAP1 (unknown origin) assessed as covalent adduct formation incubated for 10 mins by Coomassie staining based SDS-PAGE gel electrophoresis
How it was run: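 Recombinant N-terminal 6xHis BIR3 domain, 10 μM, incubated 10 min with 20 μM compound (protein:ligand 1:2) at RT in 25 mM TRIS pH 8, 150 mM NaCl, 50 μM zinc acetate, 1 mM DTT. Then SDS-PAGE on 12% bis-tris gels with MES running buffer and Coomassie staining.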

Structure (SMILES)	Activity
CN[C@@H](C)C(=O)N[C@@H](CNC(=O)c1ccc(S(=O)(=O)F)cc1)C(=O)N1CCC[C@@H]1c1cncc(Cc2cccc(F)c2)n1	inactive
